From ChEMBL document CHEMBL1649530, “Pharmacokinetics and pharmacodynamics of a novel triazole, isavuconazole: mathematical modeling, importance of tissue concentrations, and impact of immune status on antifungal effect” (Antimicrob Agents Chemother, 2009) come the findings set out here.

Structures are written as SMILES. Converted amounts (≈) assume the structure as drawn. The source made the active and inactive calls. No cut-off for these calls is given here.

Data set [1] in a line: Ratio of AUC to MIC in mouse infected with Candida albicans FA/6862 at 8.12 mg/kg, sc administered as single dose. To be noted: route subcutaneous. Type of data set: functional.
A short description of data set [2]: Ratio of AUC to MIC in mouse infected with Candida albicans FA/6862 at 3.27 mg/kg, sc administered as single dose. To be noted: route subcutaneous. Format: functional.
Data set [3] is described as follows: Ratio of AUC to MIC in mouse infected with Candida albicans FA/6862 at 4.06 mg/kg, sc BID. Format: functional. To be noted: route subcutaneous.
A short description of data set [4]: Ratio of AUC to MIC in mouse infected with Candida albicans FA/6862 at 0.82 mg/kg, sc QID. Type of data set: functional. To be noted: route subcutaneous.
The subject of data set [5] is Candida albicans. Put plainly: Antifungal activity against Candida albicans FA/6862 infected in mouse assessed as fungal load per gram of kidney at 1.6 to 28 mg/kg, sc measured after 29 hrs postinfection. As to conditions: dose mg/kg 1.6-28; route subcutaneous.
Data set [6] relates to Candida albicans. As to the kind of experiment: Antifungal activity against Candida albicans FA/6862 assessed as postantifungal effect at 2 times MIC by CLSI M27-A2 method. Format: functional. In outline:
(§1)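 Log-phase organism washed in PBS, resuspended at 1 × 10^6 CFU/ml in warmed RPMI 1640 + 2% glucose, pre-incubated 30 min at 37°C. Drug added at 1/10× to 100× MIC for 3 h, then washed twice and regrown in drug-free RPMI. Quantitative subcultures hourly to 8 h, then 14 and 24 h. PAFE = delay in reaching +1 log10 CFU/ml versus drug-free controls.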

Data set [7] can be described thus: Ratio of AUC to MIC in mouse infected with Candida albicans FA/6862 at 13.48 mg/kg, sc administered as single dose. Type of data set: functional. To be noted: route subcutaneous.
A short description of data set [8]: Ratio of AUC to MIC in mouse infected with Candida albicans FA/6862 at 6.74 mg/kg, sc BID. Type of data set: functional. To be noted: route subcutaneous.
Data set [9] can be described thus: Ratio of AUC to MIC in mouse infected with Candida albicans FA/6862 at 2.03 mg/kg, sc QID. As to conditions: route subcutaneous. Format: functional.
The subject of data set [10] is Candida albicans. As to the kind of experiment: Antifungal activity against Candida albicans FA/6862 assessed as postantifungal effect at =< 1 time MIC by CLSI M27-A2 method. Format: functional, organism-based. In outline:
as §1

Data set [11] can be described thus: Ratio of AUC to MIC in mouse infected with Candida albicans FA/6862 at 1.34 mg/kg, sc QID. Type of data set: functional. To be noted: route subcutaneous.
Data set [12] deals with Candida albicans. As to the kind of experiment: Antifungal activity against Candida albicans FA/6862 assessed as postantifungal effect at 5 to 100 times MIC by CLSI M27-A2 method. Type of data set: functional. The gist of the method:
as §1

Data set [13] is described as follows: Ratio of AUC to MIC in mouse infected with Candida albicans FA/6862 at 5.35 mg/kg, sc administered as single dose. Format: functional. To be noted: route subcutaneous.
Data set [14] in a line: Ratio of AUC to MIC in mouse infected with Candida albicans FA/6862 at 1.63 mg/kg, sc BID. Format: functional. As to conditions: route subcutaneous.
Data set [15] can be described thus: Ratio of AUC to MIC in mouse infected with Candida albicans FA/6862 at 2.67 mg/kg, sc BID. Type of data set: functional. As to conditions: route subcutaneous.
Data set [16] relates to Candida albicans. Put plainly: Antifungal activity against Candida albicans FA/6862 by CLSI M27-A2 method. Type of data set: functional. In outline: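 Broth microdilution per CLSI M27-A2. Run in duplicate on three separate occasions; modal MIC used.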
The nature of data set [17]: Terminal half life in mouse at 1.6 to 13 mg/kg, sc. Details: dose 1.6-13 mg/kg, route subcutaneous. As to conditions: in vivo, read-out: beta t1/2 (converted). Format: ADME, organism-based. In outline:
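Infected, cyclophosphamide-neutropenic mice given single sc doses. Plasma collected by cardiac puncture at 0.5–24 h, three mice per time point. Plasma stabilized with citric acid and assayed by LC-MS/MS. Half-life derived from a population PK model co-fitting plasma, kidney and fungal burden data.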

The nature of data set [18]: Ratio of AUC to MIC in mouse infected with Candida albicans FA/6862 at 3.37 mg/kg, sc QID. As to conditions: route subcutaneous.

The term MIC denotes the lowest concentration that inhibits growth of the organism. Lower therefore signals inhibition by little substance. Turning to `C[C@@H](c1nc(-c2ccc(C#N)cc2)cs1)[C@](O)(Cn1cncn1)c1cc(F)ccc1F` [ISAVUCONAZOLE], the RatioAUC/MIC in data set [1] is 969.5; in [2] it was 387.75; in [3], 960.25; in data set [4], 372.25; in data set [7], 1599.75; in [8], 1584.5. Besides, the RatioAUC/MIC is recorded as 930.5 in data set [9]; 614.25 in data set [11]; 630 in [13]; 384.25 in data set [14]; 633.75 in data set [15]; 1544.75 in data set [18]. Further, the log10cfu with Candida albicans [5] is 5.5. For the same compound, the Time in the data set with Candida albicans [6] amounted to 2 h; in the data set with Candida albicans [12] it was 5 h. The result with Candida albicans [10] was inactive. Besides, in the data set on Candida albicans [16], the minimum inhibitory concentration (MIC) came out at 4 ng/mL (≈ 9.14 nM). The half-life in data set [17] was 3.41 h.
